Reference: ChEMBL document CHEMBL1833970, “One-pot syntheses of pseudopteroxazoles from pseudopterosins: a rapid route to non-natural congeners with improved antimicrobial activity” (J Nat Prod, 2011)
In brackets after ≈: the same amount, converted by molar mass. Activity calls are given as the source filed them. The calls are words filed in the database; no cut-off is given here.

Tests used:
[1] = tested on: Mycolicibacterium smegmatis; test: Antimicrobial activity against Mycobacterium smegmatis ATCC 12051 after 5 days by microbroth dilution antibiotic susceptibility assay; format: functional; conditions: ATCC 12051, 120 h
Summary of the method: (§1)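 Microbroth dilution per CLSI M24-A for fast-growing mycobacteria. Compounds prepared in sterile 20% DMSO and serially diluted to eight concentrations, triplicate on separate plates. Uninoculated and untreated (media + 20% DMSO) controls plus a control antibiotic column. Incubated 5 days at 30 °C; growth relative to untreated wells scored visually to give MIC.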

Pseudomonas aeruginosa = test: Antimicrobial activity against Pseudomonas aeruginosa ATCC 14210 after 22 hrs by microbroth dilution antibiotic susceptibility assay; format: functional, organism-based
Summary of the method: (§2)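 Microbroth dilution per CLSI M7-A6. Compounds in sterile 20% DMSO, serially diluted to eight concentrations, tested in triplicate with uninoculated and untreated controls. Control antibiotic was gentamycin for P. aeruginosa, ciprofloxacin for P. vulgaris and nystatin for C. albicans. OD600 read at time zero and after 22 h at 37 °C. Survival relative to vehicle calculated after baseline subtraction; IC50 derived.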

Staphylococcus aureus = test: Antimicrobial activity against methicillin-resistant Staphylococcus aureus ATCC 33591 after 22 hrs by microbroth dilution antibiotic susceptibility assay; format: functional, organism-based; conditions: ATCC 33591, 22 h
Summary of the method: (§3)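 CLSI M7-A6 broth microdilution, run in triplicate. Compounds were made up in sterile 20% DMSO and serially diluted to eight concentrations. Plates carried uninoculated and untreated controls (media + 20% DMSO) plus a control antibiotic column. OD600 was read at time zero and after 22 h at 37 °C. Time-zero readings were subtracted, survival was calculated relative to vehicle wells, and IC50 was derived.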

[2] = tested on: Mycolicibacterium diernhoferi; test: Antimicrobial activity against Mycobacterium diernhoferi ATCC 19340 after 5 days by microbroth dilution antibiotic susceptibility assay; format: functional; conditions: ATCC 19340, 120 h; summary of the method: as §1
Candida albicans = test: Antimicrobial activity against Candida albicans ATCC 14035 after 22 hrs by microbroth dilution antibiotic susceptibility assay; format: functional, organism-based; summary of the method: as §2
Enterococcus faecium = test: Antimicrobial activity against vancomycin-resistant Enterococcus faecium Ef 379 after 22 hrs by microbroth dilution antibiotic susceptibility assay; format: functional, organism-based; conditions: Ef 379, 22 h; summary of the method: as §3
Proteus vulgaris = test: Antimicrobial activity against Proteus vulgaris ATCC 12454 after 22 hrs by microbroth dilution antibiotic susceptibility assay; format: functional, organism-based; summary of the method: as §2

Question: What does the source list for `CCCCCc1nc2c(C)c3c4c(c2o1)[C@@H](C)CC[C@@H]4[C@@H](C)C[C@H]3C=C(C)C` [HOMOPSEUDOPTEROXAZOLE]?
Answer: MIC [1]: > 64 µg/mL; Activity (Pseudomonas aeruginosa): inactive; IC50 (Staphylococcus aureus): > 128 µg/mL; MIC [2]: > 64 µg/mL; Activity (Candida albicans): inactive; IC50 (Enterococcus faecium): > 128 µg/mL

Question: `CC(C)=C[C@@H]1C[C@H](C)[C@H]2CC[C@H](C)c3c2c1c(C)c1nc(C)oc31` was tested. Which MIC [1] did it give?
Answer: Its MIC is 8 µg/mL (≈ 24.7 µM).

Question: What about the Activity (Pseudomonas aeruginosa) of the same compound?
Answer: Its Activity is “inactive”.

Question: And the IC50 (Staphylococcus aureus)?
Answer: Its IC50 is > 128 µg/mL.

Question: And the MIC [2]?
Answer: The MIC was 4 µg/mL (≈ 12.4 µM).

Question: What about the Activity (Candida albicans) of the same compound?
Answer: Its Activity is “inactive”.

Question: What about the IC50 (Enterococcus faecium) of the same compound?
Answer: The IC50 was 2.5 µg/mL (≈ 7.73 µM).

Question: How did the MIC [1] turn out when `CC[C@H](C)c1nc2c(C)c3c4c(c2o1)[C@@H](C)CC[C@@H]4[C@@H](C)C[C@H]3C=C(C)C` was run?
Answer: Its MIC is > 64 µg/mL.

Question: And the Activity (Pseudomonas aeruginosa)?
Answer: Its Activity is “inactive”.

Question: What about the IC50 (Staphylococcus aureus) of the same compound?
Answer: The IC50 was > 128 µg/mL.

Question: What about the MIC [2] of the same compound?
Answer: The MIC was > 64 µg/mL.

Question: And the Activity (Candida albicans)?
Answer: The Activity was “inactive”.

Question: And the IC50 (Enterococcus faecium)?
Answer: Its IC50 is > 128 µg/mL.

Question: `CN[C@H](CC(C)C)C(=O)N[C@H]1C(=O)N[C@@H](CC(N)=O)C(=O)N[C@H]2C(=O)N[C@H]3C(=O)N[C@H](C(=O)N[C@H](C(=O)O)c4cc(O)cc(O)c4-c4cc3ccc4O)[C@H](O)c3ccc(c(Cl)c3)Oc3cc2cc(c3O[C@@H]2O[C@H](CO)[C@@H](O)[C@H](O)[C@H]2O[C@H]2C[C@](C)(N)[C@H](O)[C@H](C)O2)Oc2ccc(cc2Cl)[C@H]1O` [VANCOMYCIN] was tested. Which IC50 (Staphylococcus aureus) did it give?
Answer: Its IC50 is 12.2 µg/mL (≈ 8.45 µM).

Question: Which MIC [1] does the source give for `CO[C@H]1/C=C/O[C@@]2(C)Oc3c(C)c(O)c4c(O)c(c(/C=N/N5CCN(C)CC5)c(O)c4c3C2=O)NC(=O)/C(C)=C\C=C\[C@H](C)[C@H](O)[C@@H](C)[C@@H](O)[C@@H](C)[C@H](OC(C)=O)[C@@H]1C` [RIFAMPIN] here?
Answer: Its MIC is 4 µg/mL (≈ 4.86 µM).

Question: What about the MIC [2] of the same compound?
Answer: The MIC was 4 µg/mL (≈ 4.86 µM).

Question: And the IC50 (Enterococcus faecium)?
Answer: The IC50 was 8.75 µg/mL (≈ 10.6 µM).

Question: For `CC(C)=C[C@@H]1C[C@H](C)[C@H]2CC[C@H](C)c3c2c1c(C)c1nc(CC(N)=O)oc31`, which MIC [1] is on record?
Answer: Its MIC is 4 µg/mL (≈ 10.9 µM).

Question: What about the Activity (Proteus vulgaris) of the same compound?
Answer: Its Activity is “inactive”.

Question: And the Activity (Pseudomonas aeruginosa)?
Answer: The Activity was “inactive”.

Question: What about the IC50 (Staphylococcus aureus) of the same compound?
Answer: Its IC50 is 3 µg/mL (≈ 8.19 µM).

Question: What about the MIC [2] of the same compound?
Answer: Its MIC is 2 µg/mL (≈ 5.46 µM).

Question: What about the Activity (Candida albicans) of the same compound?
Answer: The Activity was “inactive”.

Question: And the IC50 (Enterococcus faecium)?
Answer: Its IC50 is 4 µg/mL (≈ 10.9 µM).

Question: For `CC(C)=C[C@@H]1C[C@H](C)[C@H]2CC[C@H](C)c3c2c1c(C)c1nc(-c2ccc(F)cc2)oc31`, which MIC [1] is on record?
Answer: Its MIC is > 64 µg/mL.

Question: What about the Activity (Pseudomonas aeruginosa) of the same compound?
Answer: The Activity was “inactive”.

Question: And the MIC [2]?
Answer: The MIC was > 64 µg/mL.

Question: And the Activity (Candida albicans)?
Answer: The Activity was “inactive”.

Question: With `CC(C)=C[C@@H]1C[C@H](C)[C@H]2CC[C@H](C)c3c2c1c(C)c1nc(CCC(=O)O)oc31` as the compound, how does the MIC [1] read?
Answer: The MIC was 8 µg/mL (≈ 21 µM).

Question: And the Activity (Pseudomonas aeruginosa)?
Answer: Its Activity is “inactive”.

Question: And the IC50 (Staphylococcus aureus)?
Answer: The IC50 was 12 µg/mL (≈ 31.5 µM).

Question: And the MIC [2]?
Answer: Its MIC is 4 µg/mL (≈ 10.5 µM).

Question: And the Activity (Candida albicans)?
Answer: The Activity was “inactive”.

Question: What about the IC50 (Enterococcus faecium) of the same compound?
Answer: The IC50 was 12 µg/mL (≈ 31.5 µM).

Question: Which results are given for `CSCCc1nc2c(C)c3c4c(c2o1)[C@@H](C)CC[C@@H]4[C@@H](C)C[C@H]3C=C(C)C`?
Answer: MIC [1]: 16 µg/mL (≈ 41.7 µM); Activity (Pseudomonas aeruginosa): inactive; IC50 (Staphylococcus aureus): > 128 µg/mL; MIC [2]: 16 µg/mL (≈ 41.7 µM); Activity (Candida albicans): inactive; IC50 (Enterococcus faecium): > 128 µg/mL

Question: With `CC(C)=C[C@@H]1C[C@H](C)[C@H]2CC[C@H](C)c3c2c1c(C)c1ncoc31` [PSEUDOPTEROXAZOLE] as the compound, how does the MIC [1] read?
Answer: Its MIC is 2 µg/mL (≈ 6.46 µM).

Question: What about the Activity (Proteus vulgaris) of the same compound?
Answer: Its Activity is “inactive”.

Question: And the Activity (Pseudomonas aeruginosa)?
Answer: Its Activity is “inactive”.

Question: And the IC50 (Staphylococcus aureus)?
Answer: The IC50 was > 128 µg/mL.

Question: And the MIC [2]?
Answer: The MIC was 4 µg/mL (≈ 12.9 µM).

Question: And the Activity (Candida albicans)?
Answer: Its Activity is “inactive”.

Question: And the IC50 (Enterococcus faecium)?
Answer: The IC50 was 13 µg/mL (≈ 42 µM).

Question: With `CC(C)=C[C@@H]1C[C@H](C)[C@H]2CC[C@H](C)c3c2c1c(C)c1nc([C@@H](C)O)oc31` as the compound, how does the MIC [1] read?
Answer: Its MIC is 16 µg/mL (≈ 45.3 µM).

Question: What about the Activity (Pseudomonas aeruginosa) of the same compound?
Answer: Its Activity is “inactive”.

Question: What about the IC50 (Staphylococcus aureus) of the same compound?
Answer: The IC50 was > 128 µg/mL.

Question: What about the MIC [2] of the same compound?
Answer: Its MIC is 8 µg/mL (≈ 22.6 µM).

Question: And the Activity (Candida albicans)?
Answer: The Activity was “inactive”.

Question: And the IC50 (Enterococcus faecium)?
Answer: The IC50 was > 128 µg/mL.

Question: Which MIC [1] does the source give for `CC(C)=C[C@@H]1C[C@H](C)[C@H]2CC[C@H](C)c3c2c1c(C)c1nc(CCC(N)=O)oc31` here?
Answer: The MIC was 4 µg/mL (≈ 10.5 µM).

Question: What about the Activity (Pseudomonas aeruginosa) of the same compound?
Answer: Its Activity is “inactive”.

Question: And the IC50 (Staphylococcus aureus)?
Answer: The IC50 was 7 µg/mL (≈ 18.4 µM).

Question: And the MIC [2]?
Answer: The MIC was 4 µg/mL (≈ 10.5 µM).

Question: And the Activity (Candida albicans)?
Answer: The Activity was “inactive”.

Question: And the IC50 (Enterococcus faecium)?
Answer: The IC50 was 7 µg/mL (≈ 18.4 µM).

Question: `COc1ccccc1-c1nc2c(C)c3c4c(c2o1)[C@@H](C)CC[C@@H]4[C@@H](C)C[C@H]3C=C(C)C` was tested. Which MIC [1] did it give?
Answer: Its MIC is > 64 µg/mL.

Question: What about the Activity (Pseudomonas aeruginosa) of the same compound?
Answer: Its Activity is “inactive”.

Question: What about the IC50 (Staphylococcus aureus) of the same compound?
Answer: The IC50 was > 128 µg/mL.

Question: And the MIC [2]?
Answer: The MIC was > 64 µg/mL.

Question: What about the Activity (Candida albicans) of the same compound?
Answer: The Activity was “inactive”.

Question: And the IC50 (Enterococcus faecium)?
Answer: Its IC50 is > 128 µg/mL.

Question: For `NNC(=O)c1ccncc1` [ISONIAZID], which MIC [1] is on record?
Answer: Its MIC is 1 µg/mL (≈ 7.29 µM).

Question: And the MIC [2]?
Answer: Its MIC is 0.25 µg/mL (≈ 1.82 µM).

Question: Which results are given for `CC(C)=C[C@@H]1C[C@H](C)[C@H]2CC[C@H](C)c3c2c1c(C)c1nc(Cc2ccccc2)oc31`?
Answer: MIC [1]: > 64 µg/mL; Activity (Pseudomonas aeruginosa): inactive; IC50 (Staphylococcus aureus): > 128 µg/mL; MIC [2]: 4 µg/mL (≈ 10 µM); Activity (Candida albicans): inactive; IC50 (Enterococcus faecium): > 128 µg/mL

Question: `COC(=O)CCc1nc2c(C)c3c4c(c2o1)[C@@H](C)CC[C@@H]4[C@@H](C)C[C@H]3C=C(C)C` was tested. Which MIC [1] did it give?
Answer: The MIC was > 128 µg/mL.

Question: What about the Activity (Pseudomonas aeruginosa) of the same compound?
Answer: The Activity was “inactive”.

Question: And the IC50 (Staphylococcus aureus)?
Answer: The IC50 was > 128 µg/mL.

Question: And the MIC [2]?
Answer: The MIC was > 128 µg/mL.

Question: What about the Activity (Candida albicans) of the same compound?
Answer: Its Activity is “inactive”.

Question: And the IC50 (Enterococcus faecium)?
Answer: Its IC50 is > 128 µg/mL.

Question: With `CC(C)=C[C@@H]1C[C@H](C)[C@H]2CC[C@H](C)c3c2c1c(C)c1ocnc31` [ISOPSEUDOPTEROXAZOLE] as the compound, how does the MIC [1] read?
Answer: The MIC was 8 µg/mL (≈ 25.9 µM).

Question: And the Activity (Pseudomonas aeruginosa)?
Answer: Its Activity is “inactive”.

Question: What about the IC50 (Staphylococcus aureus) of the same compound?
Answer: The IC50 was > 128 µg/mL.

Question: And the MIC [2]?
Answer: The MIC was 8 µg/mL (≈ 25.9 µM).

Question: What about the Activity (Candida albicans) of the same compound?
Answer: Its Activity is “inactive”.

Question: What about the IC50 (Enterococcus faecium) of the same compound?
Answer: Its IC50 is 13 µg/mL (≈ 42 µM).
